The source made the active and inactive calls. The rule behind the calls is not given here.
Key:
[1] = system: 3-phosphoinositide dependent protein kinase-2, PDK2; assay: Inhibition of PDK2 in human PC3 cells assessed as Akt Ser-473 dephosphorylation by Western blot analysis; format: functional, cell-based; details: PC-3
Procedure, shortened: (§1)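 Cells exposed 24 h in 5% FBS medium, final DMSO 0.1%; lysed in 1% SDS/10 mM EDTA/50 mM Tris pH 8.1, equal protein on SDS-PAGE, nitrocellulose, primary antibody 1:1000 at 4°C for 2 h, HRP secondary 1:5000, ECL detection; blots representative of three independent experiments.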

[2] = molecular target: T1, 3-phosphoinositide-dependent protein kinase 1 (Homo sapiens) (UniProt O15530); assay: Inhibition of PDK2 in human PC3 cells assessed as Akt Thr-308 dephosphorylation by Western blot analysis; format: functional, cell-based; details: PC-3; procedure, shortened: as §1
T1 sequence (whole entry): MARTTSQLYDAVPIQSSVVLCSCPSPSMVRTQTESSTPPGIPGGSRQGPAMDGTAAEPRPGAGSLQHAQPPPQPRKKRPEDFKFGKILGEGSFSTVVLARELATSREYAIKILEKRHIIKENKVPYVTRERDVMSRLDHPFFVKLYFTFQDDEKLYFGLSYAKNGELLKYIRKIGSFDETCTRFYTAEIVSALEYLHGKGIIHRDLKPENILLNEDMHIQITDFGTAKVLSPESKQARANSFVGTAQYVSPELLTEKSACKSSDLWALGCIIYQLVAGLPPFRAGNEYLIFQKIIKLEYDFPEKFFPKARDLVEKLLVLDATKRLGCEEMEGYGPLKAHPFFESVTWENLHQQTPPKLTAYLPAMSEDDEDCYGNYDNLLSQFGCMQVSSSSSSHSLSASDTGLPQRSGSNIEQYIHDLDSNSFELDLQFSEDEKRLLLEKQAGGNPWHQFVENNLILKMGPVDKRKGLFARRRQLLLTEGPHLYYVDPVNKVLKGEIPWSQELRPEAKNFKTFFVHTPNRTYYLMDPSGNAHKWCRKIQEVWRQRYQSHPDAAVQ

inhibition [2]	Structure (SMILES)	inhibition [1]
inactive	CCNC(=O)CCc1cc(-c2ccc(-c3ccc(C(F)(F)F)cc3)cc2)n(-c2ccc(N3CCNCC3)cc2)n1	Active
inactive	CNC(=O)c1cc(-c2ccc(-c3ccc(C(F)(F)F)cc3)cc2)n(-c2ccc(N3CCNCC3)cc2)n1	inactive
inactive	NCCCC[C@H](N)C(=O)Nc1ccc(-n2nc(C(F)(F)F)cc2-c2ccc3c(ccc4ccccc43)c2)cc1	inactive
inactive	NCCC(=O)Nc1ccc(-n2nc(C(F)(F)F)cc2-c2ccc3ccc4ccccc4c3c2)cc1	inactive
inactive	NC(=O)c1cccc(C(=O)N2CCN(c3ccc(-n4nc(C(F)(F)F)cc4-c4ccc5c(ccc6ccccc65)c4)cc3)CC2)c1	inactive
inactive	CC(=O)c1ccc(S(=O)(=O)N2CCN(c3ccc(-n4nc(C(F)(F)F)cc4-c4ccc5c(ccc6ccccc65)c4)cc3)CC2)cc1	inactive
inactive	O=C(Nc1ccc(-n2nc(C(F)(F)F)cc2-c2ccc3c(ccc4ccccc43)c2)cc1)N1CCOCC1	inactive
inactive	O=C(c1ccc(OC(F)(F)F)cc1)N1CCN(c2ccc(-n3nc(C(F)(F)F)cc3-c3ccc4c(ccc5ccccc54)c3)cc2)CC1	inactive
inactive	CCNC(=O)c1cc(-c2ccc3ccc4ccccc4c3c2)n(-c2ccc(NC(=O)CCN)cc2)n1	inactive
inactive	O=C1CCC(=O)N1c1ccc(-n2nc(C(F)(F)F)cc2-c2ccc3c(ccc4ccccc43)c2)cc1	inactive
inactive	O=C(c1cccc([N+](=O)[O-])c1)N1CCN(c2ccc(-n3nc(C(F)(F)F)cc3-c3ccc4c(ccc5ccccc54)c3)cc2)CC1	inactive
inactive	NCCC(=O)Nc1ccc(-n2nc(C(F)(F)F)cc2-c2ccc(-c3ccc(C(F)(F)F)cc3)cc2)cc1	inactive
inactive	CCC(C)C(N)C(=O)Nc1ccc(-n2nc(C(F)(F)F)cc2-c2ccc(-c3ccc(C(F)(F)F)cc3)cc2)cc1 (stereo unspecified)	inactive
inactive	NC(=O)CCNc1ccc(-n2nc(C(F)(F)F)cc2-c2ccc3c(ccc4ccccc43)c2)cc1	inactive
inactive	CCNC(=O)c1cc(-c2ccc(-c3ccc(C(F)(F)F)cc3)cc2)n(-c2ccc(NC(=O)CCN)cc2)n1	inactive
inactive	NS(=O)(=O)Nc1ccc(-n2nc(C(F)(F)F)cc2-c2ccc3c(ccc4ccccc43)c2)cc1	inactive
inactive	CNC(=O)CCc1cc(-c2ccc(-c3ccc(C(F)(F)F)cc3)cc2)n(-c2ccc(N3CCOCC3)cc2)n1	inactive
inactive	CNC(=O)c1cc(-c2ccc3ccc4ccccc4c3c2)n(-c2ccc(NC(=O)CN)cc2)n1	inactive
inactive	COc1ccc(S(=O)(=O)N2CCN(c3ccc(-n4nc(C(F)(F)F)cc4-c4ccc5c(ccc6ccccc65)c4)cc3)CC2)cc1	inactive
inactive	CC(C)NC(=O)CCc1cc(-c2ccc(-c3ccc(C(F)(F)F)cc3)cc2)n(-c2ccc(NC(=O)CCN)cc2)n1	inactive
inactive	O=C(c1ccc([N+](=O)[O-])cc1)N1CCN(c2ccc(-n3nc(C(F)(F)F)cc3-c3ccc4c(ccc5ccccc54)c3)cc2)CC1	inactive
inactive	NCC(=O)Nc1ccc(-n2nc(C(F)(F)F)cc2-c2ccc3ccc4ccccc4c3c2)cc1	inactive
inactive	O=[N+]([O-])c1ccc(S(=O)(=O)N2CCN(c3ccc(-n4nc(C(F)(F)F)cc4-c4ccc5c(ccc6ccccc65)c4)cc3)CC2)cc1	inactive
